Assays:
P388 [1] = test: Ratio of IC50 of P388 cells to that of CPT45 cells; type: functional, Mus musculus
DNA topoisomerase 1 = molecular target: T1, DNA topoisomerase 1 (Homo sapiens, UniProt P11387); test: Topoisomerase I activity for single-strand breaks in the DNA substrate
T1 sequence (P11387 whole entry): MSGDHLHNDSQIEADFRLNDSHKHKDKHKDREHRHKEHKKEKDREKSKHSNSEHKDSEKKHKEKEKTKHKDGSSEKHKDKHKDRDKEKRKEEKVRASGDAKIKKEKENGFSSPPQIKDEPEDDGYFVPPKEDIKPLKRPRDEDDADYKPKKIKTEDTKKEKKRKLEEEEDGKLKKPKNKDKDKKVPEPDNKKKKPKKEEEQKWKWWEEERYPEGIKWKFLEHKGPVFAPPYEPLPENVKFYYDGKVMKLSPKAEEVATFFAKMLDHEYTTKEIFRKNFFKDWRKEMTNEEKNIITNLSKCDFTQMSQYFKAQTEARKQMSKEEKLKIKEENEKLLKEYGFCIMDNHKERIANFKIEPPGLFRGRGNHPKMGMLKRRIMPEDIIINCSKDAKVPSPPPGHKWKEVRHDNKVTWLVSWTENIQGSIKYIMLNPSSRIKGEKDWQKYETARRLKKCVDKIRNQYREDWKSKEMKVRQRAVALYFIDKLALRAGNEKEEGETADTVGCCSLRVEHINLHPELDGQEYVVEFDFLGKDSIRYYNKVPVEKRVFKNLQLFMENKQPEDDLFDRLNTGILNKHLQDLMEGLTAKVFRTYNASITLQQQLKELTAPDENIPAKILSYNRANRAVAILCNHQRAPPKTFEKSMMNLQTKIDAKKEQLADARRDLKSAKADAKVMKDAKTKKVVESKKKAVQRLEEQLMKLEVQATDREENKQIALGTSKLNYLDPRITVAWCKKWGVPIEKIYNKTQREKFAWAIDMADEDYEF
Outline: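 Topo I-mediated DNA cleavage assay using covalently closed, supercoiled phage PM2 DNA as substrate; read-out is induction of single-strand breaks.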

HT-29 [2] = test: Antitumor activity against HT-29 human colon carcinoma xenograft model; Activity expressed as no. of cures by total (8); type: functional
HT-29 [3] = test: In vivo antitumor activity against HT-29 human colon carcinoma xenograft model when administered iv, (1:1:8 cremophor: ethanol: water vehicle) expressed as optimal effect in LCK; type: functional
HT-29 [4] = test: Optimal dose required for antitumor activity against HT-29 human colon carcinoma xenograft model when administered once a day iv dosing every other day for five doses (q2dx5,iv); type: functional
P388 [5] = test: Cytotoxic concentration against murine leukemia P388 cells; type: functional, cell-based, Mus musculus
HT-29 [6] = test: Optimal dose required for antitumor activity against HT-29 human colon carcinoma xenograft model when administered twice a day iv dosing every other day for five doses (2q2dx5,iv); type: functional
HT-29 [7] = test: Optimal dose required for antitumor activity against HT-29 human colon carcinoma xenograft model when administered once a day iv dosing every other day for five doses (q2dx5,iv); MTD=30 mg.kg/inj; type: functional

SMILES	Ratio (P388 [1])	EC50 (DNA topoisomerase 1) [nM]	No. of cures (HT-29 [2])	Activity (HT-29 [3])	Optimal dose (HT-29 [4]) [mg.kg/inj]	IC50 (P388 [5]; Mus musculus, P388) [nM]	Optimal dose (HT-29 [6]) [mg.kg/inj]	IC50 (P388 [5]; p388) [nM]	Optimal dose (HT-29 [7]) [mg.kg/inj]
O=C1NC(=O)c2c1c1c3cc(F)ccc3[nH]c1c1c2c2cc(F)ccc2n1C1OC(COF)C(F)C(O)C1O (centres undefined)	450	410	0	1.6	13	4			
O=C1NC(=O)c2c1c1c3cc(F)c(F)cc3sc1c1c2c2cc(F)c(F)cc2n1C1OC(CO)C(F)C(O)C1O (centres undefined)	>1658	40	2	>2.3		3	11		
O=C1NC(=O)c2c1c1c3cc(F)c(F)cc3sc1c1c2c2cc(F)c(F)cc2n1C1OC(CO)C(F)(F)C(O)C1O (centres undefined)	580	500				0.4			
O=C1NC(=O)c2c1c1c3ccc(F)cc3[nH]c1c1c2c2ccc(F)cc2n1C1OC(CO)C(F)C(O)C1O (centres undefined)	59	200				3			
O=C1NC(=O)c2c1c1c3cc(F)c(F)cc3[nH]c1c1c2c2cc(F)c(F)cc2n1C1OC(CF)C(O)C(O)C1O (centres undefined)	52	3000				34			
O=C1NC(=O)c2c1c1c3cc(F)c(F)cc3[nH]c1c1c2c2cc(F)c(F)cc2n1C1OC(CO)C(F)C(O)C1O (centres undefined)	500	750				4			
O=C1NC(=O)c2c1c1c3cc(F)ccc3sc1c1c2c2cc(F)ccc2n1C1OC(CF)C(O)C(O)C1O (centres undefined)	110	420				16			
O=C1NC(=O)c2c1c1c3cc(F)ccc3[nH]c1c1c2c2cc(F)ccc2n1C1OC(CF)C(O)C(O)C1O (stereo in doubt; 10)	110	4400						12	
O=C1NC(=O)c2c1c1c3cc(F)ccc3[nH]c1c1c2c2cc(F)ccc2n1C1OC(CO)C(F)C(O)C1O (centres undefined)	380	110	2	3.1		2			20
O=C1NC(=O)c2c1c1c3cc(F)ccc3[nH]c1c1c2c2cc(F)ccc2n1C1OC(CO)C(O)C(O)C1O (centres undefined)	183	240				18			
O=C1NC(=O)c2c1c1c3cc(F)ccc3[nH]c1c1c2c2cc(F)ccc2n1C1OC(CO)C(F)(F)C(O)C1O (centres undefined)	380	80				3			
O=C1NC(=O)c2c1c1c3cc(F)ccc3[nH]c1c1c2c2cc(F)ccc2n1C1OC(CF)C(O)C(O)C1O (stereo in doubt; 6)	98	480						50	
NCC1OC(n2c3ccc(F)cc3c3c4c(c5c6cc(F)ccc6[nH]c5c32)C(=O)NC4=O)C(O)C(O)C1F (centres undefined)	37	70				14			
NCC1OC(n2c3cc(F)c(F)cc3c3c4c(c5c6cc(F)c(F)cc6[nH]c5c32)C(=O)NC4=O)C(O)C(O)C1(F)F (centres undefined)	16	50				60			
O=C1NC(=O)c2c1c1c3cc(F)c(F)cc3sc1c1c2c2cc(F)c(F)cc2n1C1OC(CF)C(O)C(O)C1O (centres undefined)	119	1500				52			

From ChEMBL document CHEMBL1143557, “Discovery of a fluoroindolo[2,3-a]carbazole clinical candidate with broad spectrum antitumor activity in preclinical tumor models superior to the marketed oncology drug, CPT-11” (J Med Chem, 2005)
